The text below walks through data of ChEMBL document CHEMBL1143844, “Biochemical studies on the mechanism of human immunodeficiency virus type 1 reverse transcriptase resistance to 1-(beta-D-dioxolane)thymine triphosphate” (Antimicrob Agents Chemother, 2007).

Molecules are shown by their SMILES.

Test [1] in a line: Inhibition of HIV1 reverse transcriptase wild type HXB2(b) by heteropolymeric DNA polymerase assay. Set-up: species or system Human immunodeficiency virus 1. A digest of the protocol: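 Heteropolymeric assay without ATP: plate-bound 18-mer DNA primer (~110 nM) with 50-mer 5′-A12-(GTCA)5 template (190 nM). dATP, dGTP, dCTP and BrdUTP at 1.0 μM each, in HEPES 50 mM pH 7.3, MgCl2 10 mM. RT 30–100 pM, 33°C for 180 min, then NaOH dehybridization and anti-BrdU-AP tracer read at 405 nm. IC50 from seven triphosphate concentrations; two to four runs in duplicate.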

Test [2] is described as follows: Inhibition of HIV1 HXB2 reverse transcriptase 41L/67N/70R/215Y/219Q mutant by heteropolymeric DNA polymerase assay.
A short description of test [3]: Inhibition of HIV1 reverse transcriptase 41L/69S-SG/184V/210W/215Y mutant in presence of 5 mM ATP by heteropolymeric DNA polymerase assay. Set-up: species or system Human immunodeficiency virus 1. The method in brief: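 Heteropolymeric DNA polymerase assay with ATP added at 5 mM. Purified HIV-1 RT at 30–100 pM acts on a plate-bound DNA primer with a 5′-A12-(GTCA)5-3′ template. dATP, dGTP, dCTP and BrdUTP at 1.0 μM each. Incubation 180 min at 33°C. BrdUMP incorporation read via anti-BrdU-AP at 405 nm after NaOH dehybridization. IC50 from seven inhibitor concentrations, at least two experiments in duplicate.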

Test [4] can be described thus: Inhibition of HIV1 reverse transcriptase 41L/69S-SG/184V/210W/215Y mutant by heteropolymeric DNA polymerase assay. Set-up: species or system Human immunodeficiency virus 1. A digest of the protocol:
(§1)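 Purified p66/p51 HIV-1 RT, or p66 homodimer for 65R, at 30–100 pM (about 1.5–4.5 mU/well). Plate-bound 18-mer DNA primer on a 50-base 5′-A12-(GTCA)5-3′ DNA template. dATP, dGTP, dCTP and BrdUTP at 1.0 μM each, no ATP. Buffer: HEPES 50 mM pH 7.3, 10 mM MgCl2. Incubation 180 min at 33°C, NaOH dehybridization, anti-BrdU-AP tracer, A405. IC50 from seven inhibitor concentrations, at least two experiments in duplicate.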

Test [5] in a line: Inhibition of HIV1 reverse transcriptase 41L/67N/70R/210W/215Y mutant in presence of 3.2 mM ATP by prA/odT assay. On the set-up: species or system Human immunodeficiency virus 1. The method in brief:
(§2)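 Buffer: 50 mM HEPES pH 7.3, 10 mM MgCl2, 0.5% Triton X-100, 0.1 mg/ml BSA. Incubation 180 min at 33°C. Product detected with AP-conjugated anti-BrdU at 405 nm. […] Ki from four inhibitor levels. At least two experiments in duplicate.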

Test [6] in a line: Inhibition of HIV1 reverse transcriptase 41L/67N/70R/210W/215Y mutant by heteropolymeric DNA polymerase assay. On the set-up: species or system Human immunodeficiency virus 1. A digest of the protocol: as §1
The nature of test [7]: Inhibition of HIV1 reverse transcriptase 41L/67N/70R/215Y/219Q mutant in presence of 3.2 mM ATP by prA/odT assay. Set-up: species or system Human immunodeficiency virus 1. A digest of the protocol: as §2
Test [8] can be described thus: Inhibition of HIV1 reverse transcriptase wild type HXB2(b) in presence of 3.2 mM ATP by prA/odT assay. Set-up: species or system Human immunodeficiency virus 1.
A short description of test [9]: Inhibition of HIV1 reverse transcriptase 41L/67N/70R/210W/215Y mutant in presence of 1 uM dNTP by heteropolymeric DNA polymerase assay. Set-up: species or system Human immunodeficiency virus 1. A digest of the protocol: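 DNA polymerase assay with 5 mM ATP and purified HIV-1 RT (HXB2 background) on a plate-bound primer with a 5′-A12-(GTCA)5-3′ template. Each dNTP (dATP, dGTP, dCTP, BrdUTP) is set at either 1 μM or 20 μM. IC50 from at least two experiments in duplicate. Fold change is relative to wild-type RT at the same dNTP level.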

A short description of test [10]: Inhibition of HIV1 LAI reverse transcriptase 65R mutant by heteropolymeric DNA polymerase assay. On the set-up: species or system Human immunodeficiency virus 1. A digest of the protocol:
as §1

The nature of test [11]: Inhibition of HIV1 reverse transcriptase 41L/67N/70R/210W/215Y mutant in presence of 5 mM ATP by heteropolymeric DNA polymerase assay. Set-up: species or system Human immunodeficiency virus 1. The method in brief: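 Heteropolymeric DNA polymerase assay with ATP added at 5 mM. Purified HIV-1 RT at 30–100 pM acts on a plate-bound DNA primer with a 5′-A12-(GTCA)5-3′ template. dATP, dGTP, dCTP and BrdUTP at 1.0 μM each. Incubation 180 min at 33°C. IC50 from seven inhibitor concentrations, at least two experiments in duplicate.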

A short description of test [12]: Inhibition of HIV1 reverse transcriptase wild type HXB2(a) in presence of 20 uM dNTP by heteropolymeric DNA polymerase assay. Set-up: species or system Human immunodeficiency virus 1. A digest of the protocol:
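Heteropolymeric DNA assay containing 5 mM ATP on the 5′-A12-(GTCA)5 template, with each dNTP (BrdUTP in place of TTP) at 1 μM or, in the modified version, 20 μM. Mean IC50 from at least two runs in duplicate.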

The nature of test [13]: Inhibition of HIV1 reverse transcriptase 41L/67N/70R/210W/215Y mutant in presence of 5'-A12-(GACT)5-3' by heteropolymeric DNA polymerase assay. Set-up: species or system Human immunodeficiency virus 1. A digest of the protocol: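 DNA polymerase assay with 5 mM ATP and 1 μM each dATP, dGTP, dCTP and BrdUTP. The 50-base DNA template carries a 5′-A12 tail with a (GTCA)5 or (GACT)5 repeat. Incubation 180 min at 33°C, NaOH dehybridization, anti-BrdU-AP detection at 405 nm. IC50 from at least two experiments in duplicate. Fold change is relative to wild-type RT on the same template.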

The nature of test [14]: Inhibition of HIV1 reverse transcriptase 41L/67N/70R/210W/215Y mutant in presence of 5'-A12-(GTCA)5-3' by heteropolymeric DNA polymerase assay. Set-up: species or system Human immunodeficiency virus 1. A digest of the protocol: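 DNA polymerase assay with 5 mM ATP and 1 μM each dATP, dGTP, dCTP and BrdUTP. The 50-base DNA template carries a 5′-A12 tail with a (GTCA)5 or (GACT)5 repeat. IC50 from at least two experiments in duplicate. Fold change is relative to wild-type RT on the same template.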

The nature of test [15]: Inhibition of HIV1 reverse transcriptase 41L/69S-SG/210W/215Y mutant in presence of 5'-A12-(GACT)5-3' by heteropolymeric DNA polymerase assay.
A short description of test [16]: Inhibition of HIV1 reverse transcriptase 41L/67N/70R/184V/210W/215Y mutant by heteropolymeric DNA polymerase assay. Set-up: species or system Human immunodeficiency virus 1. A digest of the protocol:
as §1

The nature of test [17]: Inhibition of HIV1 reverse transcriptase wild type HXB2(a) in presence of 5'-A12-(GACT)5-3' by heteropolymeric DNA polymerase assay. Set-up: species or system Human immunodeficiency virus 1. A digest of the protocol: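 Heteropolymeric DNA assay with 5 mM ATP and dNTPs (BrdUTP replacing TTP) at 1.0 μM, using an alternative template repeat, 5′-A12-(GACT)5-3′. Run at 33°C for 180 min, followed by NaOH dehybridization and anti-BrdU-AP detection at 405 nm. IC50 reported in μM as the mean of at least two runs in duplicate.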

As usually defined, the IC50 is the concentration at which inhibition is half-maximal. For orientation: Ki means a measure of affinity in units of concentration, obtained from inhibition or displacement. As for `Cc1cn([C@H]2C[C@H](N=[N+]=[N-])[C@@H](COP(=O)(O)OP(=O)(O)OP(=O)(O)O)O2)c(=O)[nH]c1=O` [ZIDOVUDINE TRIPHOSPHATE], the IC50 in [1] came out at 200 nM; in test [2], 190 nM; in test [3] it was 1200 nM; in test [4], 210 nM; in test [6], 140 nM. The inhibition constant Ki was 130 nM in test [5], 95 nM in [7] and 4 nM in [8].

`C[C@H](Cn1cnc2c(N)ncnc21)OCP(=O)(O)OP(=O)(O)OP(=O)(O)O`: the half-maximal inhibitory concentration (IC50) in test [9] amounted to 13000 nM; in test [10], 12000 nM; in test [11], 13000 nM; in test [12] it was 19000 nM; in test [13], 8600 nM; in [14], 13000 nM. Further, the IC50 in test [15] turned out to be 17000 nM; in test [6], 1400 nM; in test [16] it was 1400 nM; in [17], 2800 nM.

For `Cc1cn([C@H]2CO[C@@H](COP(=O)(O)OP(=O)(O)OP(=O)(O)O)O2)c(=O)[nH]c1=O`, the IC50 was 500 nM in test [9]; 460 nM in [10]; 500 nM in test [11]; 120 nM in test [1]; 2000 nM in test [12]; 400 nM in [13]. Moreover, the IC50 in test [14] was 500 nM; in test [2] it was 130 nM; in [15], 780 nM; in test [3], 1400 nM; in [4] it was 220 nM; in test [16], 160 nM. Also, the half-maximal inhibitory concentration (IC50) in [17] turned out to be 310 nM. Moreover, the Ki in test [5] turned out to be 13 nM; in test [7] it was 11 nM; in test [8], 1.8 nM.
